Measurements: ChEMBL document CHEMBL2311444, “Synthesis of derivatives of the keto-pyrrolyl-difluorophenol scaffold: some structural aspects for aldose reductase inhibitory activity and selectivity” (Bioorg Med Chem, 2013)

What was measured:
Rattus norvegicus = species: Rattus norvegicus; experiment: Selectivity index, ratio of IC50 for Fischer-344 rat kidney ALR1 to IC50 for Fischer-344 rat lens ALR2; assay type: tissue-based; details: Lens of camera-type eye
Outline: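 Selectivity index calculated from the IC50 values of two spectrophotometric NADPH-consumption assays (340 nm). Rat kidney ALR1 was measured at 37 °C and rat lens ALR2 at 30 °C. Each IC50 was derived by least-squares fitting of triplicate five-concentration log(dose)–response data.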

[1] = target: Aldo-keto reductase family 1 member A1 (Rattus norvegicus) (UniProt P51635); experiment: Inhibition of Fischer-344 rat kidney ALR1 using D-glycuronate as substrate at 10' -5 M by spectrophotometry
[2] = target: Aldo-keto reductase family 1 member A1 (Rattus norvegicus, UniProt P51635); experiment: Inhibition of Fischer-344 rat kidney ALR1 using D-glycuronate as substrate by spectrophotometry
[3] = target: Aldo-keto reductase family 1 member B1 (Rattus norvegicus, UniProt P07943); experiment: Inhibition of Fischer-344 rat lens ALR2 by spectrophotometry

Sequence of Aldo-keto reductase family 1 member A1 (Rattus norvegicus) (P51635 whole entry, looked up): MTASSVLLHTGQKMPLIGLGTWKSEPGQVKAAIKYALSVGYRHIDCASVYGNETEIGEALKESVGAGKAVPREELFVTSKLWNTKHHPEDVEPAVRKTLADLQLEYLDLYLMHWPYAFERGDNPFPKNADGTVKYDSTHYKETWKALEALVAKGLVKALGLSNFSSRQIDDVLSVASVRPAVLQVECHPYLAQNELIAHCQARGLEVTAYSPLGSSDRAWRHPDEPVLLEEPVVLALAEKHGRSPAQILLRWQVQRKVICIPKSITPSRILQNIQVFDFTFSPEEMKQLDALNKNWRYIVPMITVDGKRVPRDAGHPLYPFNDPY
Sequence of Aldo-keto reductase family 1 member A1 (P51635 whole entry, looked up): as above

SMILES	Ratio IC50 (Rattus norvegicus)	inhibition [1] [%]	IC50 [2] [nM]	IC50 [3] [nM]
O=C(c1cccn1-c1cc(F)c(O)c(F)c1)C(F)(F)F	20.3	26.5	18900	930
O=C(c1ccc(-c2ccccc2)cc1)c1cccn1-c1cc(F)c(O)c(F)c1	238	5.85	121000	510
O=C(c1ccc(Br)cc1F)c1cccn1-c1cc(F)c(O)c(F)c1	1	96.8	190	190
O=C(c1ccc(OC(F)(F)F)cc1)c1ccn(-c2cc(F)c(O)c(F)c2)c1	17.5	38	13100	750
O=C(c1ccc(-c2ccccc2)cc1)c1ccn(-c2cc(F)c(O)c(F)c2)c1	1.87	72.8	5630	2300
O=C(c1ccc(OC(F)(F)F)cc1)c1cccn1-c1cc(F)c(O)c(F)c1	31.1	30.9	16200	520
O=C(c1ccn(-c2cc(F)c(O)c(F)c2)c1)c1ccc(Br)cc1F			4310	400
